Screening results from PubChem BioAssay.
The list is not random: actives were taken first. Their share in the collection is about 4.5%.
PfM18AAP inh – PfM18AAP enzyme inhibition; inhibition, % at 7.35 µM; recombinant PfM18AAP, H-Glu-NHMec fluorogenic cleavage; AID 1822; 290,000 compounds, 1.2% hits;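 active = inhibition above the campaign mean inhibition over all tested compounds plus 3 SD, cut at about 28% in these data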;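 also: 0% = plate median of test compound wells and 100% = 2 mM ZnCl2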
XBP1 UPR activ – activators of adaptive arm of unfolded protein response (XBP1) | activation, % at 20 µM | CHO-XBP1 luciferase reporter, IRE1-XBP1 UPR activation, luminescence; percent of tunicamycin response, DMSO as zero | 330,000 compounds, 0.33% hits | AID 463104;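 active = versus positive control, 20 µM dose yields 30% or more activation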;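 also: 100% = tunicamycin at 10 µg/mL and 0% = DMSO only wells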
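Test system: CHO-XBP1 luciferase reporter cells | Buffer or medium: Serum-containing F12 medium, 10% FBS | Schedule: 6 h compound exposure at 37 °C, 5% CO2 | Detection: Steady-Glo luciferase glow luminescence, 10 min after reagent addition | Read-out basis: Activation, % of tunicamycin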
CHOP inhibitor – inhibitors of CHOP induction in ER stress response; CHO-K1 CHOP-promoter luciferase, tunicamycin-induced, 15-18 h; inhibition, % at 10 µM; 220,000 compounds, 3.8% hits; AID 2732;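 active = compounds that reduced the stress-induced luciferase reporter signal by more than about 70% of percent inhibition, limit read from the data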;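 also: 0% = tunicamycin plus vehicle and 100% = wells without tunicamycin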
CHOP UPR activ – apoptotic UPR (CHOP) activation; CHO-CHOP luciferase reporter, luminescence; percent of tunicamycin response over DMSO baseline; activation, % at 10 µM; 330,000 compounds, 0.34% hits;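 active = at 10 µM dose, activation of 40% or more, normalized to positive control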;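 also: 100% = tunicamycin at 10 µg/mL and 0% = DMSO alone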
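Test system: CHO-CHOP cells, stable luciferase reporter of PERK-eIF2a-CHOP signalling | Quantity: 500 CHO-CHOP cells per well | Buffer or medium: F12 plus 10% serum | Compound dosing: 10 µM single point, 0.5% DMSO | Schedule: 6 h compound treatment, 37 °C | Signal: Luciferase luminescence | Control set: Tunicamycin high control, DMSO low control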
NS3 helicase inh – inhibitors of Hepatitis C virus NS3 helicase; NS3 helicase DNA unwinding, Cy5 molecular beacon fluorescence; inhibition, % at 10.9 µM; 290,000 compounds, 0.56% hits;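 active = inhibition above the mean of all tested compounds plus 3 SD, set per campaign, cut at about 35% in these data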;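 also: 0% = DMSO wells and 100% = thioflavine S control wells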
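Control set: DMSO versus 110 µM thioflavine S; Material: NS3 helicase fragment of HCV; Measured by: Cy5 fluorescence at 0 and 60 min, beacon hairpin quenching; Read-out basis: percent inhibition from t60/t0 fluorescence ratio; Times: reaction time 60 min, 25 °C; Repeats: single replicate; Compound dosing: single dose, 10.9 µM nominal final, DMSO 0.8% final.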
p97 inhibitor – human p97 ATPase inhibition. recombinant p97 ATPase, Kinase-Glo ATP luminescence, 3 h. 220,000 compounds, 0.42% hits. inhibition, % at 8 µM. P55072; in the data active = inhibition above about 15%;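 also: 0% = DMSO vehicle and 100% = wells lacking enzyme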
Target sequence (P55072 whole entry, looked up): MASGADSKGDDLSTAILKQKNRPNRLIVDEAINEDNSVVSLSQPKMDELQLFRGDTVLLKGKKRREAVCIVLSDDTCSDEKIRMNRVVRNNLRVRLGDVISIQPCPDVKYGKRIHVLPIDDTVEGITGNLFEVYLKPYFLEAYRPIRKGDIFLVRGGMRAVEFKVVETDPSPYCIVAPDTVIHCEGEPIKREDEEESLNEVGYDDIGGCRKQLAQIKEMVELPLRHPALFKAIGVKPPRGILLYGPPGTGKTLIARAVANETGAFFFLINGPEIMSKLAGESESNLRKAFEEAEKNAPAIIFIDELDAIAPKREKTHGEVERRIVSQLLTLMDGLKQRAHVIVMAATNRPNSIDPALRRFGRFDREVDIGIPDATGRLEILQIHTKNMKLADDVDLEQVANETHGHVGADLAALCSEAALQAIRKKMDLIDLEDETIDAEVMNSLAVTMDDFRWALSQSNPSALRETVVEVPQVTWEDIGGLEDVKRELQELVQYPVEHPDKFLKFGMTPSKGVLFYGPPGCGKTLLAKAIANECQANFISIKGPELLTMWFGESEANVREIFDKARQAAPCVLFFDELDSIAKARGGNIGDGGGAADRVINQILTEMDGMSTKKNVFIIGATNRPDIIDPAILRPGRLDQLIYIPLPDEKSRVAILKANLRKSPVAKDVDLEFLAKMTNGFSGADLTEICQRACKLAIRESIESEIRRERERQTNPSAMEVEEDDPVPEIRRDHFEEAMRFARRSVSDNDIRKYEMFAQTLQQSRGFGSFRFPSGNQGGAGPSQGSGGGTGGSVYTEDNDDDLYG
CHOP inh conf – confirmation of CHOP induction inhibitors. shares compounds with CHOP inhibitor. CHO-CHOP promoter luciferase reporter, tunicamycin-induced, luminescence. inhibition, % at 10 µM. 2,100 compounds, 45% hits;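 active = mean of three repeat readings of reporter signal inhibition above a set limit, cut at about 70% in these data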;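 also: 0% = tunicamycin plus vehicle and 100% = wells lacking tunicamycin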
The depositor's hits bear a star; nt = not tested or not shown.

SMILES | PfM18AAP inh | XBP1 UPR activ | CHOP inhibitor | CHOP UPR activ | NS3 helicase inh | p97 inhibitor | CHOP inh conf
CCCCC(CC)Cn1c2nc3ccccc3nc2c2c(=N)oc(C)nc21 (centres undefined) | 1 | nt | 106* | nt | 4 | 4 | 104*
Cc1c(N(C)S(=O)(=O)c2cccc(C(=O)NC(C)C)c2)c(=O)n(-c2ccccc2)n1C | -5 | -2 | nt | -1 | 13 | nt | nt
CCCCc1ccc(NC(=S)NCc2cccc(OC)c2)cc1 | -5 | 1 | 102* | -1 | -7 | -6 | 19
NNC(=O)c1cc2ccccc2cc1NS(=O)(=O)c1ccccc1 | 0 | -4 | nt | 2 | 16 | nt | nt
COc1cc2c(cc1NC(=S)Nc1cccc3ccccc13)oc1ccccc12 | 10 | 4 | 41 | 4 | -4 | 8 | nt
CC(=O)Nc1ccc(OCC(O)Cn2c3ccccc3c3ccccc32)c(C)c1 (centres undefined) | 4 | 0 | 62 | 1 | -33 | 1 | nt
CSc1sc(C(=O)N2CCCCC2)c(-c2cccs2)c1C#N | -2 | 1 | 14 | 0 | 1 | -2 | nt
C=C(C(=O)c1ccccc1)C(C)C(=C)C(=O)c1ccccc1 | 4 | nt | 100* | nt | 6 | -2 | 110*
Cc1ccc(N=CC2=C(O)CC(c3ccco3)CC2=O)cc1 (centres undefined) | 14 | 3 | 42 | 2 | 7 | -1 | nt
CC(C)(C)c1ccc(S(=O)(=O)NCC(=O)Nc2sc3c(c2C(N)=O)CCCC3)cc1 | -6 | -1 | 107* | 2 | 11 | -7 | 92*
O=C(CCCOc1ccc(Cl)cc1Cl)N/N=C\C1CCCCC1 | -2 | -1 | 105* | 1 | -5 | 0 | 83*
COc1ccccc1CC(=O)N(Cc1ccccc1)c1cccc(C)c1 | -12 | -2 | nt | 2 | -19 | nt | nt
COc1ccc2oc(C(=O)OCC(=O)N(C)C3CCCCC3)c(C)c2c1 | nt | 2 | nt | 2 | nt | nt | nt
Cc1cc(/C(=N/O)C(C)(C)NO)ccc1Cl | 2 | 2 | 102* | 0 | 14 | -5 | -76
O=C1c2[nH]nc(-c3ccccc3O)c2C(c2cccc(Cl)c2)N1Cc1ccco1 (centres undefined) | 3 | 0 | 113* | 4 | -9 | 5 | 113*
Cc1cc2c(cc1C)CSC(c1ccccc1O)SC2 | 10 | 7 | 108* | 2 | -10 | 2 | 111*
CC(=O)N1CCN(S(=O)(=O)c2ccc(C)cc2)C1C (centres undefined) | nt | 0 | nt | 0 | nt | nt | nt
CCCCc1ccc(NC(=S)Nc2ccc(Cl)c(S(=O)(=O)N(C)C)c2)cc1 | 0 | nt | 105* | nt | -1 | 2 | 83*
CNC(=O)c1cc2c(s1)CCCCCC2 | 6 | 0 | 20 | -1 | -9 | 4 | nt
O=C(NCC1CCCO1)/C(=C\c1ccccc1F)NC(=O)c1ccccc1 (centres undefined) | -1 | -4 | nt | 0 | 6 | nt | nt
Cc1ccc(-n2nc(C)c3c2OC(N)=C(C#N)C3c2ccccc2F)cc1 (centres undefined) | -2 | -10 | 96* | -4 | 12 | -6 | 5
Cc1cc(C)n(-c2nc3ccccc3nc2N2CCCCCC2)n1 | -3 | 0 | 96* | -1 | -11 | -7 | 36
COc1ccc(OC)c(/C=N/NC(=O)CSc2cc(C)nc3c(OC)cccc23)c1 | 5 | 2 | 105* | 0 | -5 | -3 | 35
CCOC(=O)c1c(-c2ccco2)csc1NC(=O)COC(=O)c1cnc(C)cn1 | nt | 0 | nt | 0 | nt | nt | nt
Cc1cc(C)c(S(=O)(=O)NCCn2c(C)cc3ccccc32)c(C)c1 | 4 | -4 | 102* | 0 | 14 | 1 | 75*
SMILES | PfM18AAP inh | XBP1 UPR activ | CHOP inhibitor | CHOP UPR activ | NS3 helicase inh | p97 inhibitor | CHOP inh conf
COc1ccc(N2C(=O)C(Cl)=C(Nc3ccc(OC)cc3OC)C2=O)cc1 | -4 | -1 | 17 | 2 | -16 | 4 | nt
COc1ccc(Cn2c(CCC(=O)NCCC(C)C)nc3ncccc3c2=O)cc1 | 5 | -4 | nt | 0 | -2 | nt | nt
CCOc1cccc(CNc2ccc(O)cc2)c1OCc1ccc(Cl)cc1Cl | 3 | -1 | 101* | 0 | 4 | -6 | 112*
Cc1cc2cc(CCNC(=O)CCCc3ccccc3)c(=O)[nH]c2cc1C | -1 | -2 | nt | -2 | 0 | nt | nt
COc1cccc(C(=O)NC2CCN(CC(=O)Nc3ccccc3Cl)CC2)c1 | 1 | 1 | nt | -1 | -9 | nt | nt
O=c1c2cc(Br)ccc2nc(-c2cccc(C(F)(F)F)c2)n1O | 4 | -1 | 99* | 0 | 16 | 6 | -14
c1cc(C(c2nnnn2C2CCCC2)N2CCOCC2)ccn1 (centres undefined) | -13 | -3 | 4 | -1 | -12 | 4 | nt
O=C(NNc1ccccc1Br)C(O)(c1cccc(C(F)(F)F)c1)c1cccc(C(F)(F)F)c1 | 7 | 2 | 103* | 17 | 7 | 4 | 118*
NNc1nc2c(Cl)ccc(Cl)c2s1 | 10 | -1 | 24 | 0 | 8 | -1 | nt
CCCCNc1ccc(C(CC(N)=O)NC(=O)Cc2cccc3ccccc23)cc1[N+](=O)[O-] (centres undefined) | nt | -2 | 104* | 0 | nt | nt | 26
COc1ccc(C(C(=O)NC2CCCCC2)N(C(=O)CCl)c2ccc(Cl)cc2)cc1 (centres undefined) | -6 | -4 | 107* | 1 | -1 | -1 | 27
N#Cc1ccccc1OCC(=O)N(Cc1nnc(-c2ccccc2Cl)o1)C1CC1 | nt | 2 | nt | 1 | nt | nt | nt
O=S1(=O)c2ccccc2N=NN1Cc1ccc(Cl)c(Cl)c1 | 27 | 0 | -46 | 1 | 11 | 2 | nt
COc1ccc(N2C(=O)CC(Sc3nnc(-c4ccccc4)o3)C2=O)cc1 (centres undefined) | -71 | -7 | 109* | -10 | -14 | 4 | 5
CCc1ccc(C(=O)/C=C/Nc2ccc(S(=O)(=O)Nc3cnc4ccccc4n3)cc2)cc1 | -16 | 4 | 101* | 4 | 8 | -2 | 9
CCN1CCN(c2cc(C)c3cc(NC(=S)N4CCN(c5ccc(F)cc5)CC4)ccc3n2)CC1 | -4 | 0 | 106* | 5 | -60 | -2 | -9
CCc1ccc(-c2nc(CSCC(=O)NCc3ccco3)c(C)o2)cc1 | 8 | nt | 102* | nt | 10 | 1 | 135*
COc1cccc(NC(=O)c2cccc(S(=O)(=O)N3CCN(Cc4ccccc4)CC3)c2)c1 | nt | -2 | nt | 2 | nt | nt | nt
O=[N+]([O-])c1ccc(Nc2c3ccccc3nc3ccccc23)cc1 | 11 | 0 | 70 | -1 | -9 | 10 | nt
